The text below walks through data of ChEMBL document CHEMBL3046718, “Synthesis and herbicidal activity of 5-(4-hydroxybenzyl)-2-thioxoimidazolidin-4-one esters” (2011).

Assay type in all cases: functional
The test system of assay [1] is Setaria viridis. Briefly: Herbicidal activity against Setaria viridis (green foxtail) at 1000 g/ha treated as post-emergence under greenhouse condition.
The subject of assay [2] is Echinochloa crus-galli. Briefly: Herbicidal activity against Echinochloa crus-galli (barnyard grass) at 1000 g/ha treated as post-emergence under greenhouse condition.
The subject of assay [3] is Stellaria media. Briefly: Herbicidal activity against Stellaria media at 1000 g/ha treated as post-emergence under greenhouse condition.
Assay [4] concerns Echinochloa crus-galli. Briefly: Herbicidal activity against Echinochloa crus-galli (barnyard grass) at 1000 g/ha treated as pre-emergence under greenhouse condition.
Assay [5] has as its system Setaria viridis. Briefly: Herbicidal activity against Setaria viridis (green foxtail) at 1000 g/ha treated as pre-emergence under greenhouse condition.
Assay [6] concerns Stellaria media. Briefly: Herbicidal activity against Stellaria media at 1000 g/ha treated as pre-emergence under greenhouse condition.
Assay [7] concerns Arabidopsis thaliana. Briefly: Herbicidal activity against Arabidopsis thaliana assessed as inhibition of seed germination at 200 ug/ml relative to control. A digest of the protocol: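 Five sterilized Arabidopsis thaliana […] per well in 24-well sterile plates, each with 100 μL of test solution at 200 mg/L, grown in an illumination incubator. Distilled water served as blank and metazachlor as positive control. Inhibitory ratio (0–100%) was scored against distilled water.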

The test system of assay [8] is Triticum aestivum. Briefly: Herbicidal activity against Triticum aestivum (wheat) assessed as inhibition of root growth at 200 ug/ml relative to control. The conditions noted are these: read-out: GI. The gist of the method: (§1)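 Seedlings were grown in an illumination incubator from ten Zea mays seeds or five Triticum aestivum seeds per plate, on filter paper wetted with 2 mL of test solution at 200 mg/L. Distilled water served as blank and metazachlor as positive control. Inhibitory ratio (0–100%) was scored against distilled water.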

Assay [9] concerns Triticum aestivum. Briefly: Herbicidal activity against Triticum aestivum (wheat) assessed as inhibition of height growth at 200 ug/ml relative to control. The conditions noted are these: read-out: GI. A digest of the protocol: as §1
The test system of assay [10] is Zea mays. Briefly: Herbicidal activity against Zea mays (maize) assessed as inhibition of root growth at 200 ug/ml relative to control. The conditions noted are these: read-out: GI. The gist of the method: as §1
Assay [11] relates to Zea mays. Briefly: Herbicidal activity against Zea mays (maize) assessed as inhibition of height growth at 200 ug/ml relative to control. The conditions noted are these: read-out: GI. A digest of the protocol:
as §1

As to `O=C(Cc1cccc2ccccc12)Oc1ccc(CC2NC(=S)NC2=O)cc1` (configuration not stated), the inhibition at 1000 g/ha in [1] is 0%; in assay [2], 0%; in assay [3], 0%; in [4], 50%; in [5], 50%; in assay [6] it was 60%. Also, the inhibition at 200 µg/mL in assay [7] was determined as 10%. The inhibition of growth at 200 µg/mL in assay [8] worked out at 56.7%; in [9], 100%; in [10], 88%; in [11], 77.4%.

Take `CC(=O)Oc1ccc(CC2NC(=S)NC2=O)cc1` (configuration not stated): the inhibition at 200 µg/mL in assay [7] was determined as 10%. Moreover, the inhibition of growth at 200 µg/mL in [8] was 20.9%; in [9], -3.6%; in assay [10], -6.7%; in assay [11], -14.5%.

As for `O=C(Oc1ccc(CC2NC(=S)NC2=O)cc1)c1ccc(F)cc1` (configuration not stated), the inhibition at 200 µg/mL in assay [7] came to 20%. Also, the inhibition of growth at 200 µg/mL in [8] is -8.5%; in [9], -22.9%; in assay [10], 66.3%; in assay [11] it was 32.8%.

For the compound `O=C(Oc1ccc(CC2NC(=S)NC2=O)cc1)c1ccc([N+](=O)[O-])cc1` (configuration not stated), the inhibition at 1000 g/ha in assay [1] came to 0%; in assay [2] it was 0%; in assay [3], 0%; in [4] it was 50%; in assay [5], 50%; in assay [6], 60%. In addition, in assay [7], the inhibition at 200 µg/mL is 40%. The inhibition of growth at 200 µg/mL in assay [8] was -25.8%; in [9] it was -24.6%; in assay [10], 100%; in [11], 100%.

`Cc1cccc(C)c1N(Cn1cccn1)C(=O)CCl` [METAZACHLOR]: the inhibition at 200 µg/mL in assay [7] was 70%. The inhibition of growth at 200 µg/mL in assay [8] was 77.7%; in assay [9] it was 78.6%; in [10], 83%; in assay [11], 79%.

By inhibition is commonly meant the relative decrease from the control value, in per cent.
